In experiment [1] the target is T1, Neuronal acetylcholine receptor subunit alpha-7 (Rattus norvegicus, UniProt Q05941). Kind of experiment: Displacement of [3H]epibatidine from rat alpha7 nAChR transfected in HEK293 cells by liquid scintillation counting. The format is cell-based. Put shortly:
(§1)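 Stably transfected HEK293 cells scraped at >80% confluence into 50 mM Tris·HCl pH 7.4 at 4 °C and spun at 10,000 g. Pellet homogenised and spun at 36,000 g for 10 min at 4 °C, then resuspended. Competition against racemic [3H]epibatidine at ~500 pM (α3β4, α4β2) or ~2 nM (α7). Nonspecific binding with 300 µM nicotine. GF/C filters pretreated with 0.5% PEI. Ki derived.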
In general terms: In a radioligand displacement assay an active substance lowers the binding of a labelled ligand.

The target of experiment [2] is Neuronal acetylcholine receptor; alpha4/beta2 (Rattus norvegicus, UniProt P09483+P12390). Description: Displacement of [3H]epibatidine from rat alpha4beta2 nAChR transfected in HEK293 cells by liquid scintillation counting. The format is cell-based. Put shortly:
as §1

The target in experiment [3] is Neuronal acetylcholine receptor; alpha3/beta4 (Rattus norvegicus, UniProt P04757+P12392). Kind of experiment: Displacement of [3H]epibatidine from rat alpha3beta4 nAChR transfected in HEK293 cells by liquid scintillation counting. The format is cell-based. Put shortly: as §1
Sequence of Neuronal acetylcholine receptor; alpha3/beta4 (P04757 whole entry): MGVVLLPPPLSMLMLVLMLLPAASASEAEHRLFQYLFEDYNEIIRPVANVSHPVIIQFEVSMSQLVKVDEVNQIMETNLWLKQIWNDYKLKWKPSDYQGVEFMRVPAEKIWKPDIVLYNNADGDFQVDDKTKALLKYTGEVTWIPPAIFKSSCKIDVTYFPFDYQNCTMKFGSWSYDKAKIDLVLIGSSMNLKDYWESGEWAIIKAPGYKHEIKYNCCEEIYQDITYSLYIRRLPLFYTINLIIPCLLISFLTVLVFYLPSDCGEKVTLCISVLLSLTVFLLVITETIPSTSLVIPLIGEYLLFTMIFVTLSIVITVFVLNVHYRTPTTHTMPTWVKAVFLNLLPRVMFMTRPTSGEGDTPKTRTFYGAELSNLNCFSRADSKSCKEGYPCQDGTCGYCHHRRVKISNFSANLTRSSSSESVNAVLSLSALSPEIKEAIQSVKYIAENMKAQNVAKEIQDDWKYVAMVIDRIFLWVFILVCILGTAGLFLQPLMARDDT
Sequence of Neuronal acetylcholine receptor; alpha3/beta4 (P12392 whole entry): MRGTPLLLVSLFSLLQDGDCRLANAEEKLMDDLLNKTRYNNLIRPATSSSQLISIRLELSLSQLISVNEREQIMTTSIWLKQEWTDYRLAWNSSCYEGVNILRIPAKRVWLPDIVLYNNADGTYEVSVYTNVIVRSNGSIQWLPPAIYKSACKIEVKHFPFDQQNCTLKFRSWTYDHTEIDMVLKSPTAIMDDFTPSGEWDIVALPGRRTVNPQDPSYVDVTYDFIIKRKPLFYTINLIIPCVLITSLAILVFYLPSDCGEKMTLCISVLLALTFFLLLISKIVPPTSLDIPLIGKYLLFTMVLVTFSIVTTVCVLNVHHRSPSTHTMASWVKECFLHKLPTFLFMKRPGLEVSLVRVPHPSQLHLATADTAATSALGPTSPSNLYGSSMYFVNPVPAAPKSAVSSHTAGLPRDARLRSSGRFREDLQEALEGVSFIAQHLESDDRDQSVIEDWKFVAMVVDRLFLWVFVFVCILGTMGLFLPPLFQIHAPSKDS
Experiment [4] concerns the target T1, Neuronal acetylcholine receptor subunit alpha-7. Kind of experiment: Agonist activity at rat alpha7 nAChR expressed in GH4C1 cells by fluorescent calcium assay. The format is cell-based, GH4-C1. In a few lines: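 GH4C1 cells stably expressing rat α7 loaded with Fluo4 Direct dye. Baseline fluorescence read, then compound added, and peak/base ratios taken; >1.00 taken as agonism. Tested at 0.03, 0.1, 0.3, 1, 3 and 10 µM (one compound at 0.001–0.3 µM), n = 3. EC50 from dose–response curves.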

The target is the same in experiment [5]. Kind of experiment: Agonist activity at rat alpha7 nAChR expressed in GH4C1 cells by patch-clamp electrophysiology assay. The format is cell-based, GH4-C1.
The target of experiment [6] is Neuronal acetylcholine receptor subunit alpha-7 (Rattus norvegicus) (UniProt Q05941). Kind of experiment: Agonist activity at rat alpha7 nAChR expressed in GH4C1 cells by patch-clamp electrophysiology assay relative to acetylcholine. The settings on record: GH4-C1. The format is cell-based.
Sequence of Neuronal acetylcholine receptor subunit alpha-7 (Rattus norvegicus) (Q05941 whole entry): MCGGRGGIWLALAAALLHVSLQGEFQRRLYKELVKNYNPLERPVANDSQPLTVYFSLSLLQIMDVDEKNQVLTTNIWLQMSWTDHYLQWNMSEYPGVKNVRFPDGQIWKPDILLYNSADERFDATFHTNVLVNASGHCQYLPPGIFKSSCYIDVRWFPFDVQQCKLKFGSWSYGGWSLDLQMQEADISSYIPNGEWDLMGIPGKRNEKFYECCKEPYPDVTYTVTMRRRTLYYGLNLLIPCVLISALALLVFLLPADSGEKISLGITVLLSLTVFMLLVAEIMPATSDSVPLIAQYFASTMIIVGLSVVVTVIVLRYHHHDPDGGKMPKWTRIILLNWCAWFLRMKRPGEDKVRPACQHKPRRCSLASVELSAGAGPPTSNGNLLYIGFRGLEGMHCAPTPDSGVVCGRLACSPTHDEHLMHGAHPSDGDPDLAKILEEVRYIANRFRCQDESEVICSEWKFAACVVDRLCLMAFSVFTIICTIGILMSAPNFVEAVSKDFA

T1 sequence (Q05941 whole entry): as above
Sequence of Neuronal acetylcholine receptor; alpha4/beta2 (P09483 whole entry): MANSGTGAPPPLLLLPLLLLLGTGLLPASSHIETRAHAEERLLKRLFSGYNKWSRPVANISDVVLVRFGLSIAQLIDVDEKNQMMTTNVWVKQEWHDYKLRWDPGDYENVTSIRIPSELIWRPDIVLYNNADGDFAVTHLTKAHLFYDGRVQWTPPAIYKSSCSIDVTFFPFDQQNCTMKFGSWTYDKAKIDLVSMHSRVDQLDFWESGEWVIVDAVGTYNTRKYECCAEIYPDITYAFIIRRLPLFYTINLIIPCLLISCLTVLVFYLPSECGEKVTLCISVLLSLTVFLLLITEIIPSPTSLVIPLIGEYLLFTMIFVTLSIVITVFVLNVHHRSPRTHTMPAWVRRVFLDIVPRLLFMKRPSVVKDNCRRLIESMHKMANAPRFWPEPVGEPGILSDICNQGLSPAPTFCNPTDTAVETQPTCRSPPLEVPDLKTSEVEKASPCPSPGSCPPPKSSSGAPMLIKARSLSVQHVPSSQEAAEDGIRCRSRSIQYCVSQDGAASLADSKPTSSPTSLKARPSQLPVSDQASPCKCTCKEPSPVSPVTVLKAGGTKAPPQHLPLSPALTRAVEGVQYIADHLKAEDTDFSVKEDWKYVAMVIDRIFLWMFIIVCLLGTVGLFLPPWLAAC
Sequence of Neuronal acetylcholine receptor; alpha4/beta2 (P12390 whole entry): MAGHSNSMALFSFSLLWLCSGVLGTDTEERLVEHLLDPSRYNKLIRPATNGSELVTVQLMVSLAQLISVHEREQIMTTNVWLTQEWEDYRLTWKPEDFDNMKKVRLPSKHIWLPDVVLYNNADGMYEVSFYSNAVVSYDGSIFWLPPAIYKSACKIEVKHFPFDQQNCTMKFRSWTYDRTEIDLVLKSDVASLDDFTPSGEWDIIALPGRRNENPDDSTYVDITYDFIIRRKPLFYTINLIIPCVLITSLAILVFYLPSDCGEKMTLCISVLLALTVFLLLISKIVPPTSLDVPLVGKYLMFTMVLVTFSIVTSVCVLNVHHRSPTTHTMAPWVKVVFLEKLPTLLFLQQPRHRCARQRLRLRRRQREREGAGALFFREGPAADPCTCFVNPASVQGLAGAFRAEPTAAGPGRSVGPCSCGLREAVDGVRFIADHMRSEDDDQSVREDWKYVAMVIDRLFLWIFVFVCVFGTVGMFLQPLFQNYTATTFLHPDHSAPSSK

The Ki is the equilibrium dissociation constant of an inhibitor or competing ligand from its target. Low readings indicate tighter binding, high ones weaker binding. For `CN1CCN(CCCCNC(=O)c2ccc(-c3ccccc3)cc2)CC1`, the values for the Ki in experiment [1], in experiment [2] and in experiment [3] were 5.4 µM, more than 10 µM and more than 100 µM, respectively.

On to `CN1C[C@@H]2C[C@H]1CN2CCCCNC(=O)c1ccc(-c2ccccc2)cc1`, for which the inhibition constant (Ki) in experiment [1] is 6.1 µM; in experiment [2], more than 10 µM; in experiment [3] it was more than 10 µM.

`O=C(CCCCN1CCCCC1)Nc1ccc(-c2ccccc2)cc1`: the values for the Ki in experiment [1], in experiment [2] and in experiment [3] were 0.19 µM, more than 10 µM and 2.6 µM, respectively.

Take `c1ccc(-c2ccc(N3CCCCC3)cc2)cc1`: the Ki in experiment [1], in experiment [2] and in experiment [3] was more than 10 µM throughout.

Broadly, the EC50 is the concentration needed to bring the measured effect to its halfway point. As to `O=C(CCCCN1CCOCC1)Nc1ccc(-c2ccc3[nH]ccc3c2)cc1`, the Ki in experiment [1] was 0.31 µM; in experiment [2], more than 10 µM; in experiment [3], more than 10 µM. The EC50 in experiment [4] was 0.997 µM.

As for `CN1CCN(CCCCC(=O)Nc2cc(-c3ccccc3)[nH]n2)CC1`, the Ki in experiment [1], in experiment [2] and in experiment [3] was more than 10 µM throughout.

In the case of `c1ccc(-c2ccc(N3CCCCC3)nn2)cc1`, the Ki in experiment [1], in experiment [2] and in experiment [3] was more than 10 µM in each case.

Regarding `O=C(CCCCN1CCOCC1)Nc1ccc(-c2ccccn2)cc1`, the Ki in experiment [1] was 0.33 µM; in experiment [2] it was more than 10 µM; in experiment [3], more than 10 µM.

On to `c1cncc(-c2ccc(N3CCCCC3)cc2)c1`, for which the Ki in experiment [1], in experiment [2] and in experiment [3] was more than 10 µM in each case.

On to `O=C(CCCCN1CC2(COC2)C1)Nc1ccc(-c2cccnc2)cc1`, for which the Ki is more than 10 µM in experiment [1], more than 10 µM in experiment [2] and more than 50 µM in experiment [3].

For the molecule `O=C(NCCCCN1CCCCC1)c1ccc(-c2cccnc2)cc1`, the Ki in experiment [1] is 1.4 µM; in experiment [2] it was more than 10 µM; in experiment [3], more than 50 µM.

As to `CN1CCN(c2ccc(-c3ccccc3)nn2)CC1`, the Ki was 4.07 µM in experiment [1], 0.417 µM in experiment [2] and more than 10 µM in experiment [3].

Usually Emax stands for the greatest response seen or fitted, relative to the assay's reference. As to `O=C(CCCCN1CCOCC1)Nc1ccc(-c2cccnc2)cc1`, the half-maximal effective concentration (EC50) came to 42 µM in experiment [5] and 0.687 µM in experiment [4]. Moreover, the Emax in experiment [6] came out at 104%. Besides, the Ki in experiment [2] and in experiment [3] was more than 10 µM in each case.

On to `CN1C[C@@H]2C[C@H]1CN2CCCCC(=O)Nc1ccc(-c2ccccc2)cc1`, for which the Ki in experiment [1] was 3.2 µM; in experiment [2], more than 10 µM; in experiment [3], more than 10 µM.

Consider `CN1C[C@@H]2C[C@H]1CN2CCCCNC(=O)c1ccc(-c2cccnc2)cc1`, for which the inhibitory constant (Ki) in experiment [1], in experiment [2] and in experiment [3] was more than 10 µM throughout.

`O=C(CCCCN1CCOCC1)Nc1ccc(-c2ccncc2)cc1`: the Ki in experiment [1] was 0.35 µM; in experiment [2], more than 10 µM; in experiment [3] it was more than 10 µM. Moreover, the EC50 in experiment [4] was found to be 0.522 µM.

`O=C(CCCCN1CCOCC1)Nc1ccc(-c2cccnc2F)cc1`: the half-maximal effective concentration (EC50) came to 27.3 µM in experiment [5] and 0.145 µM in experiment [4]. Further, the Emax in experiment [6] was 136%. In addition, the Ki in experiment [1] is 0.085 µM; in experiment [2] it was more than 10 µM; in experiment [3], more than 10 µM.

For `c1ccc(-c2ccc(N3CCOCC3)cc2)cc1`, the Ki in experiment [1], in experiment [2] and in experiment [3] was more than 10 µM each time.

`CN1C[C@@H]2C[C@H]1CN2c1ccc(-c2ccccc2)nn1` yielded a Ki in experiment [3] of more than 50 µM.

On to `CN1C[C@@H]2C[C@H]1CN2c1ccc(-c2cccnc2)cc1`, for which the results for the inhibitory constant (Ki) in experiment [1], in experiment [2] and in experiment [3] were 0.14 µM, more than 10 µM and more than 10 µM, respectively. The EC50 in experiment [4] amounted to 0.126 µM.

Regarding `CN1CCN(CCCCC(=O)Nc2ccc(-c3cccnc3)cc2)CC1`, the Ki in experiment [1] was found to be 9.33 µM; in experiment [3] it was 313 µM.

On to `CN1CCN(c2ccc(-c3ccccc3)cc2)CC1`, for which the Ki was 7.7 µM in experiment [1], more than 10 µM in experiment [2] and more than 10 µM in experiment [3].

In the case of `CN1CCN(CCCCNC(=O)c2ccc(-c3cccnc3)cc2)CC1`, the Ki in experiment [1], in experiment [2] and in experiment [3] was more than 10 µM in each case.

With `CN1C[C@@H]2C[C@H]1CN2c1ccc(-c2ccccc2)cc1`, the values for the Ki in experiment [1], in experiment [2] and in experiment [3] were 0.034 µM, more than 10 µM and more than 10 µM, respectively. Besides, the EC50 in experiment [4] stood at 0.253 µM.

In the case of `O=C(CCCCN1CCOCC1)Nc1cc(-c2ccccc2)[nH]n1`, the Ki in experiment [1] is 2.6 µM; in experiment [2], more than 10 µM; in experiment [3], more than 10 µM.

On to `CN1CCN(CCCCC(=O)Nc2ccc(-c3ccccc3)cc2)CC1`, for which the Ki was found to be 1.62 µM in experiment [1] and 88.1 µM in experiment [3].

For `O=C(CCCCN1CCCCC1)Nc1ccc(-c2cccnc2)cc1`, the Ki in experiment [1] was 0.22 µM; in experiment [2], more than 10 µM; in experiment [3], more than 10 µM.

For `c1ccc(-c2ccc(N3CCOCC3)nn2)cc1`, the values for the Ki in experiment [1], in experiment [2] and in experiment [3] were more than 10 µM, more than 100 µM and more than 1000 µM, respectively.

Turning to `O=C(CCCCN1CCCCC1)Nc1cc(-c2ccccc2)[nH]n1`, the Ki in experiment [1] was 0.66 µM; in experiment [2], more than 50 µM; in experiment [3], more than 10 µM.

As for `c1cncc(-c2ccc(N3CCOCC3)cc2)c1`, the Ki in experiment [1] and in experiment [3] was more than 10 µM in each case.

`O=C(CCCCN1CC2(COC2)C1)Nc1ccc(-c2ccccc2)cc1`: the inhibitory constant (Ki) in experiment [1] is more than 10 µM; in experiment [2], more than 10 µM; in experiment [3], more than 50 µM.

On to `CN1C[C@@H]2C[C@H]1CN2CCCCC(=O)Nc1ccc(-c2cccnc2)cc1`, for which the Ki in experiment [1] is more than 10 µM; in experiment [2], more than 10 µM; in experiment [3], more than 100 µM.

`c1cc2cc(-c3ccc(N4CCOCC4)nn3)ccc2[nH]1`: the Ki in experiment [1], in experiment [2] and in experiment [3] was more than 10 µM in each case.

On to `CN1CCN(c2ccc(-c3cccnc3)cc2)CC1`, for which the figures for the Ki in experiment [1], in experiment [2] and in experiment [3] were 9.4 µM, more than 10 µM and more than 10 µM, respectively.

Consider `O=C(NCCCCN1CCCCC1)c1ccc(-c2ccccc2)cc1`, for which the Ki in experiment [1] is 0.41 µM; in experiment [2], more than 10 µM; in experiment [3], more than 10 µM.

For the molecule `O=C(CCCCN1CCOCC1)Nc1ccc(-c2ccccc2)nn1`, the Ki in experiment [1], in experiment [2] and in experiment [3] was more than 10 µM throughout.

(Values after ChEMBL document CHEMBL3421605, “Structure-activity relationship studies of SEN12333 analogues: determination of the optimal requirements for binding affinities at α7 nAChRs through incorporation of known structural motifs” (Eur J Med Chem, 2015).)
